Bioassay records (PubChem BioAssay)
Shown are actives, neighbours in structure and some others; about 1.7% of the full set was active somewhere.
STEP block: blocks human striatal-enriched tyrosine phosphatase. P54829. recombinant STEP, OMFP fluorogenic substrate, fluorescence. inhibition, % at 20 µM. actives 0.25% (n = 360,000);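 active = inhibition at 20 µM, scaled per plate between control wells, above about 37%, limit read from the data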
Target sequence (P54829 whole entry, looked up): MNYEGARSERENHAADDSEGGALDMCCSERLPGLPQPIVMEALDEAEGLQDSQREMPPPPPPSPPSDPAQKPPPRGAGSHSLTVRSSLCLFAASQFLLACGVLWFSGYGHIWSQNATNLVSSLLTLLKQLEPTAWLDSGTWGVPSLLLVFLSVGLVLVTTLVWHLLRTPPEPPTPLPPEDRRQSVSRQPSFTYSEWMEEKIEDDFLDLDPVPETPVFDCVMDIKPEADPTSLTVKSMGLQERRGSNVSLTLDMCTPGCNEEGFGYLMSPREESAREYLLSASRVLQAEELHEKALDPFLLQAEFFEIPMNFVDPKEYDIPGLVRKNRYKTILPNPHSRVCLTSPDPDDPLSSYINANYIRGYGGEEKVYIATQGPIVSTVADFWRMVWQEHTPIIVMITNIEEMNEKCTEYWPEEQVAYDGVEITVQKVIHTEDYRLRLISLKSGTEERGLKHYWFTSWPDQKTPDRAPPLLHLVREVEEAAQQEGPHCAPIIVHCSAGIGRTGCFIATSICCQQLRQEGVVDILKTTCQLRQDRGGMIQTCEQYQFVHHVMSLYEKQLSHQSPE
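Assay system: isolated STEP enzyme. Buffer or medium: pH 6.0 Bis-Tris with DTT and Tween 20. Also added: fluorogenic phosphatase substrate OMFP at 25 µM final. Dosing: 20 µM, 1% DMSO. Timing: 20 min reaction, room temperature, in the dark. Measured by: fluorescence intensity, excitation 480 nm, emission 540 nm. Evaluation: normalized % inhibition.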
SUMO1-SIM PPI: alters human SUMO1 binding to SIM partners. P63165. SUMO1 binding to a labelled peptide, TR-FRET, 1 h. inhibition, % at 20 µM. actives 0.33% (n = 360,000). AID 602429; in the data active = inhibition above about 37%
Target sequence (P63165 whole entry, looked up): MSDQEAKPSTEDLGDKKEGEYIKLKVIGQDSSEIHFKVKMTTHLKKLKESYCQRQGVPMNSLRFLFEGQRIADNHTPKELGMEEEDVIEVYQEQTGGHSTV
Scp-1 inhibitor: inhibitors of human Scp-1 phosphatase. Q9GZU7. Recombinant Scp1, phosphopeptide, malachite green phosphate absorbance. inhibition, % at 20 µM. actives 0.88% (n = 340,000);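 active = inhibition above about 50% at 20 µM, limit read from the data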
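Times: enzyme reaction 45 min at room temperature, colour 5 min, stabilisation 30 min. Material: SCP-1 catalytic fragment, aa 76-261. Medium: Acidic Tris acetate buffer with magnesium and detergent. Signal: colorimetric free-phosphate detection, absorbance 630 nm. Read-out basis: % inhibition of SCP-1 phosphate liberation. Reagent: Phosphorylated 17-residue peptide substrate.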
LMPTP block: LMPTP (human) inhibition; P24666; recombinant LMPTP-A, OMFP fluorogenic substrate, fluorescence intensity; inhibition, % at 20 µM; actives 0.22% (n = 360,000);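 active = compounds that cut the enzyme signal by at least half of the control window in the single-dose screen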
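material = LMPTP-A | quantity = 0.625 nM enzyme | reagent = OMFP substrate, 400 µM final | buffer or medium = Bis-Tris pH 6.0, DTT, detergent | detection = endpoint fluorescence intensity from OMFP dephosphorylation | dosing = single 20 µM dose | read-out basis = % inhibition relative to no-enzyme and uninhibited control wells | control set = no-enzyme and uninhibited controls | timing = 50 min at room temperature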
DNMT1 inh: DNMT1 (human) enzyme inhibition; inhibition (reported as % activation of signal), % at 10 µM; actives 0.83% (n = 360,000); DNMT1 molecular beacon, Hinp1I cleavage, fluorescence; in the data active = inhibition above about 50%
DNMT1 interf DR: counter-screen for DNMT1 inhibitors: spectral interference, dose response. shares compounds with DNMT1 inh. molecular beacon fluorescence. IC50, µM. 200 tested, under 10 active. AID 602382; call rule not given here
DNMT1 inh conf: DNMT1 inhibition confirmation, single concentration; shares compounds with DNMT1 inh; DNMT1 molecular beacon HinP1I cleavage, fluorescence; inhibition, % at 10 µM; actives 8% (n = 2,300); AID 602385;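 active = average inhibition of at least 30% in the single-concentration confirmation test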
Beacon interf: shows spectral interference in the DNMT1 beacon assay; shares compounds with DNMT1 inh; DNMT1 molecular beacon spectral interference counterscreen, fluorescence 485/520; activation (fluorescence interference), % at 10 µM; actives 1% (n = 2,300); AID 602387;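 active = activation of at least 30% at 10 µM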;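 also: DNMT1 catalytic domain with a HinP1I cleavage step and a FAM/dabcyl DNA beacon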
Each line names hits and unclear results; the compound was inactive in the other large screens (follow-up assays come after a bar, where shown).

O=C(COC(=O)CCN1C(=O)/C(=C\C=C\c2ccccc2)SC1=S)Nc1cc(F)ccc1F	DNMT1 inh 75 | DNMT1 inh conf inactive | Beacon interf inactive
Cc1csc(=O)n1CC(=O)Nc1ccc(Cl)c(Cl)c1	none
O=C1CC(c2ccco2)Sc2nc3ccccc3n21 (centres undefined)	DNMT1 inh 56 | DNMT1 inh conf inactive | Beacon interf inactive
CCCc1nnc(NS(=O)(=O)c2ccc(OC)cc2)s1	DNMT1 inh 72.5 | DNMT1 inh conf inactive | Beacon interf inactive
O=C(O)CN1C(=O)/C(=C\c2cc(Br)ccc2OCc2ccccc2Cl)SC1=S	DNMT1 inh 65 | DNMT1 interf DR inactive | DNMT1 inh conf 71 | Beacon interf inactive
Cc1cc(-c2nc3c4c5c(sc4[nH]c(=O)n3n2)CCC5)c(C)o1	Scp-1 inhibitor 58, DNMT1 inh 66 | DNMT1 inh conf inactive | Beacon interf inactive
CC1(C)CC(NC(=O)C2CCN(S(=O)(=O)c3cccc(C(F)(F)F)c3)CC2)CC(C)(C)N1	none
COC(=O)c1ccccc1NC(=O)CCS(=O)(=O)c1ccc(Br)cc1	Scp-1 inhibitor 79.8, DNMT1 inh 90.5 | DNMT1 interf DR inactive | DNMT1 inh conf 95.2 | Beacon interf inactive
CC(=O)Nc1ccccc1NC(=O)C/C(C)=N/NC(=O)c1ccncc1	none
Cc1cc(C)c2oc(-c3ccc(C)c(NC(=S)NC(=O)c4cccs4)c3)nc2c1	DNMT1 inh 51 | DNMT1 inh conf inactive | Beacon interf inactive
CCOC(=O)c1ccc(CNS(=O)(=O)c2c(C)ccc3nsnc23)o1	DNMT1 inh 69.2 | DNMT1 inh conf inactive | Beacon interf inactive
Cc1nn(CC(=O)Nc2ccc3c(c2)nc2n3CCN(C3CCCCC3)C2)c(=O)c2ccccc12	DNMT1 inh 80 | DNMT1 inh conf inactive | Beacon interf inactive
CC(=O)c1c(C)[nH]c(C(=O)CSc2ncnc3sc(-c4ccccc4)cc23)c1C	DNMT1 inh 53 | DNMT1 inh conf inactive | Beacon interf inactive
N#Cc1ccccc1/C=N/Nc1nc(-c2ccccc2)c2cc(Br)ccc2n1	DNMT1 inh 73 | DNMT1 inh conf inactive | Beacon interf inactive
Cc1cc(C)c(NC(=O)Cn2nnc(C(=O)NCCc3ccccc3)c2N)c(C)c1	none
CCCCN(CC)CCNc1c(NC2CCN(C(=O)OCC)CC2)c(=O)c1=O	DNMT1 inh 66 | DNMT1 inh conf inactive | Beacon interf inactive
COCCN(C(=O)CC1C(=O)NCCN1CC(c1ccccc1)c1ccccc1)C(C)C (centres undefined)	none
O=C(O)c1c2c(nc3ccccc13)/C(=C/c1ccc(OC(F)F)cc1)CCC2	none
CC1(C)CC(N=c2cc(-c3ccccc3)oc3ccc(Cl)cc23)CC(C)(C)N1	DNMT1 inh 75 | DNMT1 interf DR inactive | DNMT1 inh conf 33 | Beacon interf inactive
CCNc1ccc(Br)cc(C(=O)/C=C/c2ccc(Cl)cc2)c1=O	DNMT1 inh 66 | DNMT1 inh conf inactive | Beacon interf inactive
C=C1C(=O)OC2C1CCC(C)=C1C(=O)C3OC3(C)C12 (centres undefined)	DNMT1 inh 72 | DNMT1 inh conf inactive | Beacon interf inactive
Cc1ccsc1/C=N/NC(=O)CO	none
CC(=O)c1ccc(NC(=O)CSc2ccc(-c3ccc(-n4cccn4)cc3)nn2)cc1	DNMT1 inh 71 | DNMT1 inh conf inactive | Beacon interf inactive
Cc1c(NC(=O)C(C)OC(=O)c2ccc([N+](=O)[O-])cc2Cl)c(=O)n(-c2ccccc2)n1C (centres undefined)	none
O=C(CCC(=O)N1CCN(c2ccccc2F)CC1)c1ccc(Cl)s1	none
O=C(Nc1ccc(F)c(Cl)c1)C1Cc2c(-c3ccc4c(c3)OCO4)ccnc2O1 (centres undefined)	none (no result: Scp-1 inhibitor)
O=C1C2C3C=CC(CC3)C2C(=O)N1c1nccs1 (centres undefined)	DNMT1 inh 61 | DNMT1 inh conf inactive | Beacon interf inactive
O=c1cc(CN2CCN(c3ccc(F)cc3)CC2)c2cc3c(cc2o1)CCCC3	DNMT1 inh 63.5 | DNMT1 inh conf inactive | Beacon interf inactive
CCc1nnc2n1N=C(c1ccc(-c3cc(Cl)ccc3Cl)o1)CS2	DNMT1 inh 66 | DNMT1 inh conf inactive | Beacon interf inactive
CSc1nc(SCC(=O)NC(c2ccccc2)c2ccccc2)c2c3c(sc2n1)CN(C)CC3	DNMT1 inh 62.8 | DNMT1 inh conf inactive | Beacon interf inactive
CCOc1ccc(NC(=O)CCS(=O)(=O)c2ccc(Br)cc2)cc1	SUMO1-SIM PPI 48.0, DNMT1 inh 83.5 | DNMT1 inh conf inactive | Beacon interf inactive
COc1ccc(NC(=O)Nc2cccc3c2O[C@H](CN(C)C(=O)Nc2ccccc2)[C@@H](C)CN([C@H](C)CO)C3=O)cc1	none
O=C(CC1Oc2ccccc2NC1=O)NC1CC1 (centres undefined)	DNMT1 inh 97 (no result: Scp-1 inhibitor) | DNMT1 inh conf inactive | Beacon interf inactive
Oc1ccc(/C=N/Nc2ccnc3cc(Cl)ccc23)c(O)c1	SUMO1-SIM PPI 112, DNMT1 inh 84 | DNMT1 inh conf inactive | Beacon interf inactive
COc1ccc(Cl)cc1-c1cc(C(=O)NCc2ccc(F)cc2)[nH]n1	none (no result: Scp-1 inhibitor)
Cc1ccc(CNc2ccc3nnc(-c4ccccc4)n3n2)cc1	DNMT1 inh 74 | DNMT1 inh conf inactive | Beacon interf inactive
COc1cc(N2C(=O)CSC23C(=O)Nc2ccccc23)cc(OC)c1OC (centres undefined)	none
Cc1ccccc1N1CCN(C(=S)c2ccc(-c3ccc([N+](=O)[O-])cc3)o2)CC1	none
CCc1nnc(NC(=O)c2ccc(OC)cc2)s1	none
Cc1cccc(NC(=O)c2ncn3c2C(=O)N(C)CC3)c1	none (no result: Scp-1 inhibitor)
C/C(=N\NC(=O)c1ccc(Cl)cc1)c1ccc(Br)s1	none
O=C(NCc1ccccn1)[C@@H]1CCCN1C(=O)[C@@H]1CCCN1C(=O)c1ccc(Cl)cc1	none (no result: STEP block, Scp-1 inhibitor, DNMT1 inh)
COc1ccc(OC)c(-n2c(SCC(=O)Nc3cccc(S(N)(=O)=O)c3)nc3ccccc3c2=O)c1	DNMT1 inh 67 | DNMT1 inh conf inactive | Beacon interf inactive
COc1cc(N/C(N)=N/c2nc(C)cc(C)n2)cc(OC)c1	none
